According to ChEMBL document CHEMBL1151769, “Triprenylated flavonoids from Dorstenia psilurus and their alpha-glucosidase inhibition properties” (J Nat Prod, 2008):
Calls of active or inactive are those of the source. The calls are words filed in the database; no cut-off is given here.

How the values were obtained:
[1] = Inhibition of yeast alpha-D-glucosidase; parameters: species or system Saccharomyces
Outline: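 α-Glucosidase (500 units/mL) with p-nitrophenyl glucopyranoside (0.7 mM final) in 50 mM phosphate buffer pH 6.9, 1% v/v DMSO, 37 °C, 10 min, with or without a range of inhibitor concentrations. Stopped with an equal volume of 100 mM Na2CO3, and p-nitrophenol read at 400 nm. Rate taken from the linear slope of 1-min readings. IC50 derived by kinetic fitting.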

[2] = Inhibition of sweet almonds beta-D-glucosidase; parameters: species or system Prunus dulcis
[3] = Inhibition of jack bean beta-D-mannosidase; parameters: species or system Canavalia ensiformis
[4] = system: Canavalia ensiformis; assay: Inhibition of jack bean beta-D-mannosidase at 800 uM
[5] = system: Prunus dulcis; assay: Inhibition of sweet almonds beta-D-glucosidase at 800 uM

| SMILES | IC50 [1] [µM] | IC50 [2] [µM] | IC50 [3] [µM] | Activity [4] | Activity [5] |
| --- | --- | --- | --- | --- | --- |
| OC[C@H]1NC[C@H](O)[C@@H](O)[C@@H]1O [DUVOGLUSTAT] | 426 |  |  |  |  |
| CC(C)=CCc1ccc(-c2oc3c(CC=C(C)C)c(O)c(CC=C(C)C)c(O)c3c(=O)c2O)cc1O [DORSILURIN F] | 4.13 | 117 | 192 |  |  |
| CC(C)=CCc1ccc(-c2oc3c(CC=C(C)C)c(O)c4c(c3c(=O)c2O)OC(C)(C)CC4)cc1O [DORSILURIN J] | 16.9 | 317 | 518 |  |  |
| C=C(C)[C@@H](O)Cc1ccc(-c2oc3c(CC=C(C)C)c(O)c(CC=C(C)C)c(O)c3c(=O)c2O)cc1O [DORSILURIN G] | 7.51 | 431 | 232 |  |  |
| C=C(C)[C@@H](O)Cc1ccc(-c2oc3c(CC=C(C)C)c(O)c4c(c3c(=O)c2O)OC(C)(C)CC4)cc1O [DORSILURIN H] | 24 | 671 |  | inactive |  |
| C=C(C)[C@@H](O)Cc1ccc(-c2oc3c4c(c(CC=C(C)C)c(O)c3c(=O)c2O)OC(C)(C)CC4)cc1O [DORSILURIN I] | 21.5 | 431 |  | inactive |  |
| CC(C)=CCc1c(O)c(CC=C(C)C)c2oc(-c3ccc4c(c3)OC(C)(C)C=C4)c(O)c(=O)c2c1O [DORSILURIN C] | 11.2 | 422 | 358 |  |  |
| CC(C)=CCc1ccc(-c2oc3c4c(c5c(c3c(=O)c2O)OC(C)(C)CC5)OC(C)(C)CC4)cc1O [DORSILURIN K] | 44 |  |  | inactive | inactive |
